Measured values as given in ChEMBL document CHEMBL3421595, “Design and Synthesis of New α-Naphthoflavones as Cytochrome P450 (CYP) 1B1 Inhibitors To Overcome Docetaxel-Resistance Associated with CYP1B1 Overexpression” (J Med Chem, 2015).

Experiments:
Cytochrome P450 1A1 = target: T1, Cytochrome P450 1A1 (Homo sapiens, UniProt P04798); assay: Inhibition of human CYP1A1 assessed as reduction in 7-ethoxyresorufin O-deethylation activity by fluorescence based EROD assay; format: ADME
T1 sequence (P04798 whole entry): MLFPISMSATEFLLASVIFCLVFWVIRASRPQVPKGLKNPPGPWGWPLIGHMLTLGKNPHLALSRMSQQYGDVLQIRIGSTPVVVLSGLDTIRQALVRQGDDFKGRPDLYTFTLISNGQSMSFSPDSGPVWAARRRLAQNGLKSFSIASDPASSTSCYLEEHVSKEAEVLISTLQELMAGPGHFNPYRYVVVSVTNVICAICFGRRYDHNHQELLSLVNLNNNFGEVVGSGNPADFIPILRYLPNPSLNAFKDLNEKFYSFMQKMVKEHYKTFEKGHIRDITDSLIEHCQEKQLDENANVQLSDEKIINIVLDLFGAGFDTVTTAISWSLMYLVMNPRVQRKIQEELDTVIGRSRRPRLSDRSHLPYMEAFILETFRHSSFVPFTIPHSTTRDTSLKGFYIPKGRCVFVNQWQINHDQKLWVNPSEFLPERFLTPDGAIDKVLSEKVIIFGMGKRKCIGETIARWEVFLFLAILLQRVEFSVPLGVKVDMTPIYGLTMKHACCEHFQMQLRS
Procedure, shortened: (§1)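 Recombinant human CYP1B1, 1A1 and 1A2 in a standard EROD assay. 7-Ethoxyresorufin fixed at 150 nM. NADPH regeneration system: 1.3 mM NADP+, 3.3 mM G-6-P, 0.5 U/mL G6-PD. Incubation time 35 min for CYP1B1, 15 min for 1A1 and 50 min for 1A2. Resorufin fluorescence read at ex 545 / em 590 nm. IC50 by Probit analysis; selectivity taken as the ratio of IC50 values.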

Homo sapiens [1] = species on record: Homo sapiens; assay: Selectivity index, ratio of IC50 for human CYP1A1 to IC50 for human CYP1B1; procedure, shortened: as §1
Homo sapiens [2] = species on record: Homo sapiens; assay: Selectivity index, ratio of IC50 for human CYP1A2 to IC50 for human CYP1B1; procedure, shortened: as §1
Cytochrome P450 1A2 = target: T2, Cytochrome P450 1A2 (Homo sapiens, UniProt P05177); assay: Inhibition of human CYP1A2 assessed as reduction in 7-ethoxyresorufin O-deethylation activity by fluorescence based EROD assay; format: ADME
T2 sequence (P05177 whole entry): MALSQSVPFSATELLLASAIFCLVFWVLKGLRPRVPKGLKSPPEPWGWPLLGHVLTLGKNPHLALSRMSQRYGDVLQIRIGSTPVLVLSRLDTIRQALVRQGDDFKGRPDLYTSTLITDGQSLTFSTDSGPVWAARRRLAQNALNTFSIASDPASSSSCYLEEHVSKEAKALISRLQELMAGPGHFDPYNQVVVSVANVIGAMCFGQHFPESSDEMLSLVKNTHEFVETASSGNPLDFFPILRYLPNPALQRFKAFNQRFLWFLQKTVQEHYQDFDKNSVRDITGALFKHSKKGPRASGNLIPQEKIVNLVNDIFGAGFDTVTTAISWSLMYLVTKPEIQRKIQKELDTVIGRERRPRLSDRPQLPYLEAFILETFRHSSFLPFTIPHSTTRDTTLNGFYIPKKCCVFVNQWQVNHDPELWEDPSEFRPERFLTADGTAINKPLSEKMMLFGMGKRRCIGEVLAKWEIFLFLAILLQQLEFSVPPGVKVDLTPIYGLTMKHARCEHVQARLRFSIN
Procedure, shortened: (§2)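 Recombinant human CYP1B1, 1A1 and 1A2 in a standard EROD assay. NADPH regeneration system: 1.3 mM NADP+, 3.3 mM G-6-P, 0.5 U/mL G6-PD. Incubation time 35 min for CYP1B1, 15 min for 1A1 and 50 min for 1A2. IC50 by Probit analysis; selectivity taken as the ratio of IC50 values.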

Cytochrome P450 1B1 = target: T3, Cytochrome P450 1B1 (Homo sapiens, UniProt Q16678); assay: Inhibition of human CYP1B1 assessed as reduction in 7-ethoxyresorufin O-deethylation activity by fluorescence based EROD assay; procedure, shortened: as §2
T3 sequence (Q16678 whole entry): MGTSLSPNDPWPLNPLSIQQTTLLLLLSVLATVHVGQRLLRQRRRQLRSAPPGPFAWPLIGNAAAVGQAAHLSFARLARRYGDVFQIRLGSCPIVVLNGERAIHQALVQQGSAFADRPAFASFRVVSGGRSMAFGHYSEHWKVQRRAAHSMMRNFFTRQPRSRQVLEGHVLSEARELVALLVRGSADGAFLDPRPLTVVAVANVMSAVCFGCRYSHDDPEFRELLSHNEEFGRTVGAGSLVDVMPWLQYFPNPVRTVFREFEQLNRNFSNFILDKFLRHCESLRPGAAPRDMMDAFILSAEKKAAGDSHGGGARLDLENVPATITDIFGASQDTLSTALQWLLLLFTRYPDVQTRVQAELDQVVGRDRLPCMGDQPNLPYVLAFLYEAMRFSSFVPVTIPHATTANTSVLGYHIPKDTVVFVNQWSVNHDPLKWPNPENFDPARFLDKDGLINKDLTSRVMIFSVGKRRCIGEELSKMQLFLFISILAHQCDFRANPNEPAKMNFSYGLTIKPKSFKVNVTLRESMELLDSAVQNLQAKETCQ

Row | SMILES | IC50 (Cytochrome P450 1A1) [nM] | Ratio IC50 (Homo sapiens [1]) | Ratio IC50 (Homo sapiens [2]) | IC50 (Cytochrome P450 1A2) [nM] | IC50 (Cytochrome P450 1B1) [nM]
1 | COc1ccc(OC)c2c1c(OC)cc1c(=O)c(O)c(-c3cccc(Cl)c3)oc12 | 46 | 13 | 12 | 42.5 | 3.5
2 | COc1ccc(OC)c2c1c(OC)cc1c(=O)cc(-c3ccc(Cl)cc3)oc12 | 1.8 | 9 | 139 | 27.7 | 0.2
3 | COc1ccc(-c2cc(=O)c3cc(OC)c4c(OC)ccc(OC)c4c3o2)cc1OC | 11.5 | 4.6 | 7.7 | 19.3 | 2.5
4 | COc1ccc(OC)c2c1c(OC)cc1c(=O)c(O)c(-c3ccccc3)oc12 | 31.6 | 14 | 15 | 34.4 | 2.3
5 | COc1ccc(OC)c2c1c(OC)cc1c(=O)cc(-c3ccc(F)cc3)oc12 | 9.8 | 33 | 51 | 15.4 | 0.3
6 | COc1ccc(OC)c2c1c(OC)cc1c(=O)cc(-c3ccc(OCc4ccccc4)c(OCc4ccccc4)c3)oc12 | 535 | – | – | 96.9 | > 100000
7 | COc1ccc(OC)c2c1c(OC)cc1c(=O)cc(-c3ccccc3F)oc12 | 5.9 | 29.5 | 111 | 22.1 | 0.2
8 | COc1ccccc1-c1cc(=O)c2cc(OC)c3c(OC)ccc(OC)c3c2o1 | 18.8 | 2.1 | 1.5 | 13.5 | 9
9 | COc1ccc(OC)c2c1c(OC)cc1c(=O)cc(-c3ccccc3O)oc12 | 12.1 | 0.19 | 0.8 | 50.6 | 62.9
10 | COc1ccc(OC)c2c1c(OC)cc1c(=O)cc(-c3cccc(Cl)c3)oc12 | 6.4 | 21 | 204 | 61.1 | 0.3
11 | COc1ccc(OC)c2c1c(OC)cc1c(=O)c(O)c(-c3ccc(Cl)cc3)oc12 | 26.9 | 5.4 | 17 | 83.3 | 5
12 | COc1ccc(OC)c2c1c(OC)cc1c(=O)c(OCCOC(=O)[C@@H](N)C(C)C)c(-c3cccc(F)c3)oc12 | 192 | 1.7 | 0.6 | 68.3 | 114
13 | COc1ccc(OC)c2c1c(OC)cc1c(=O)cc(-c3ccc(OCc4ccccc4)cc3)oc12 | 67.8 | 0.09 | 0.06 | 43 | 771
14 | COc1ccc(OC)c2c1c(OC)cc1c(=O)c(O)c(-c3ccccc3Cl)oc12 | 32.9 | 21 | 31 | 49.6 | 1.6
15 | COc1ccc(OC)c2c1c(OC)cc1c(=O)c(OCCCCCCOC(=O)CN)c(-c3cccc(F)c3)oc12 | 36.2 | 0.53 | 1.7 | 120 | 68.8
16 | COc1ccc(OC)c2c1c(OC)cc1c(=O)c(O)c(-c3ccc(F)cc3)oc12 | 11.8 | 15 | 72 | 57.6 | 0.8
17 | COc1ccc(OC)c2c1c(OC)cc1c(=O)cc(-c3ccc(O)cc3)oc12 | 114 | 0.18 | 0.09 | 58.4 | 643
18 | COc1ccc(OC)c2c1c(OC)cc1c(=O)cc(-c3cccc(F)c3)oc12 | 11.5 | 267 | 853 | 36.7 | –
19 | COc1ccc(OC)c2c1c(OC)cc1c(=O)c(OCCCCCCCCOC(=O)CN)c(-c3cccc(F)c3)oc12 | 20.2 | 1.6 | 10 | 129 | 12.3
20 | COc1cc(-c2cc(=O)c3cc(OC)c4c(OC)ccc(OC)c4c3o2)cc(OC)c1OC | 22.5 | 2.3 | 2.4 | 23.5 | 9.8
21 | COc1ccc(OC)c2c1c(OC)cc1c(=O)cc(-c3ccccc3Cl)oc12 | 19.2 | 17.5 | 53 | 58 | 1.1
22 | COc1ccc(OC)c2c1c(OC)cc1c(=O)c(OCCCCOC(=O)CN)c(-c3cccc(F)c3)oc12 | 70.2 | 1.9 | 3.3 | 122 | 37
23 | COc1ccc(OC)c2c1c(OC)cc1c(=O)c(OCCOC(=O)CN)c(-c3cccc(F)c3)oc12 | 13.6 | 0.69 | 2.9 | 56.2 | 19.6
24 | COc1ccc(OC)c2c1c(OC)cc1c(=O)c(OCCOC(=O)[C@H](C)N)c(-c3cccc(F)c3)oc12 | 39.4 | 0.4 | 0.87 | 85.9 | 98.4
25 | COc1ccc(OC)c2c1c(OC)cc1c(=O)c(O)c(-c3cccc(F)c3)oc12 | 66.9 | 223 | 88 | 26.5 | 0.3
